Compound activity as filed in PubChem BioAssay.
MPTP block = blocks calcium-induced mitochondrial swelling | isolated mouse mitochondria, Ca2+ swelling absorbance, 30 min | inhibition, % at 10 µM | 360,000 compounds, 1.4% hits | AID 602449;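 active means inhibition of 50% or more, scaled per plate between neutral and stimulator controls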
DAGLB inhibitor = blocks human DAGLB lipase activity; AID 504411; HEK293T DAGLB membrane lysate, EnzChek fluorogenic substrate; 340,000 compounds, 0.059% hits; inhibition, % at 5.17 µM; Q8NCG7; in the data active means inhibition above about 34%
GPR7 antagonist = blocks human GPR7 receptor signaling; 290,000 compounds, 1.1% hits; AID 1861; P48145; inhibition, % at 4.4 µM; GPR7-expressing cells, fluorescence antagonist assay; in the data active means inhibition above about 16%, passing the limit was not always enough;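 further: cells stimulated with the agonist NPW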
Target sequence (P48145 whole entry, looked up): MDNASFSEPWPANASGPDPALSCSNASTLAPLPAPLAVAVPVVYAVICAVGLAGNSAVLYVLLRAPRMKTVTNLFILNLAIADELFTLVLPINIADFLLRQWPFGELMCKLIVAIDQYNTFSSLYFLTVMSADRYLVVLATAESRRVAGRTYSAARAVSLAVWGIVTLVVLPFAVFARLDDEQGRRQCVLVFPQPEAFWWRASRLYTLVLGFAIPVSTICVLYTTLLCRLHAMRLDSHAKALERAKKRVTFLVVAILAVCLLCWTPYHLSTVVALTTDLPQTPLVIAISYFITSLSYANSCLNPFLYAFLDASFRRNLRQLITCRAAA
TAAR1 antagonist = human TAAR1 antagonism; CHO RD-HGA16 TAAR1, Fluo-8 calcium fluorescence, antagonist; 360,000 compounds, 1.5% hits; inhibition, % at 3 µM; Q96RJ0;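 active means inhibition above a per-plate cutoff, the mean inhibition of test compounds on that plate plus 3 SD, cut at about 49% in these data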
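Test system: RD-HGA16 CHO cells with stable hTAAR1 and Gα16 / Probe or stimulus: EC80 β-phenethylamine stimulus / Times: seeding 17-24 h prior, 75-min 37 °C, 30-min RT dye loading / Detection: Fluo-8 calcium-sensitive fluorescence / Read-out basis: % inhibition scaled between DMSO and EC80 PEA controls / Repeats: singlicate, one well per test compound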
TAAR1 agonist = agonists of human TAAR1; Q96RJ0; CHO RD-HGA16 TAAR1, Fluo-8 calcium fluorescence; vehicle wells 0%, saturating PEA agonist 100%; activation, % at 3 µM; 360,000 compounds, 0.99% hits; AID 624467;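 active means activation above the mean activation of all test compounds in the run plus 3 SD, cut at about 38% in these data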
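test system = CHO RD-HGA16 cells carrying human TAAR1 plus Gα16 | schedule = 17-24 h seeding, 75 min 37 °C dye, 30 min RT | compound dosing = 3 µM single concentration | control set = DMSO and PEA EC100 | replicates = n 1 | signal = Fluo-8 fluorescence, 5 s baseline then 140 s kinetic read | measure = percent activation vs PEA EC100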
GPR7 antag cf = human GPR7 antagonism, confirmation assay | shares compounds with GPR7 antagonist | GPR7-expressing cells, calcium fluorescence antagonist mode | inhibition, % at 4.4 µM | 2,400 compounds, 52% hits | AID 1952; in the data active means inhibition above about 24%;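 further: stimulated with the GPR7 agonist NPW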
MCHR1 antagonist = MCHR1 (human) antagonism in GPR7 counter-screen; shares compounds with GPR7 antagonist; MCHR1-expressing cells, fluorescence antagonist assay; inhibition, % at 4.4 µM; 2,400 compounds, 62% hits; AID 2148
TAAR1 nonsel count = counter-screen for TAAR1 antagonists: nonselective antagonists; inhibition, % at 3 µM; 2,400 compounds, 77% hits; counterscreen cell line, calcium fluorescence, antagonist mode; shares compounds with TAAR1 antagonist;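 further: CHO-Ga16 host cells stimulated with ATP at an EC80 level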
TAAR1 ant conf = human TAAR1 antagonism, confirmed; 2,400 compounds, 40% hits; inhibition, % at 3 µM; TAAR1-expressing cells, fluorescence antagonist read-out; shares compounds with TAAR1 antagonist; in the data active means inhibition above about 49%;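 further: CHO-Ga16 host cells challenged with agonist PEA near its EC80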
Ga16 ag counter-1 = nonselective Ga16 agonist in TAAR1 antagonist counter-screen. shares compounds with TAAR1 antagonist. Ga16-expressing cells, calcium fluorescence, agonist counterscreen. 2,400 compounds, 18% hits. activation, % at 3 µM; in the data active means activation above about 12%
TAAR1 ag count = activates human TAAR1 in antagonist counter-screen | hTAAR1 cell line, fluorescence activation, agonist mode | shares compounds with TAAR1 antagonist | 2,400 compounds, 2% hits | AID 651955 | activation, % at 3 µM; in the data active means activation above about 37%;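 further: CHO cells stably expressing TAAR1 with calcium dye readout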
TAAR1 ag confirm = human TAAR1 agonism, confirmed | shares compounds with TAAR1 agonist | CHO RD-HGA16 TAAR1, Fluo-8 calcium fluorescence; scaled: DMSO 0%, maximal phenethylamine 100% | activation, % at 3 µM | 2,400 compounds, 82% hits | AID 651783;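 active means activation above a cutoff set at the run's mean compound activation plus 3 SD, cut at about 39% in these data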
Ga16 ag counter-2 = nonselective agonist in parental cells, TAAR1 agonist counter-screen | shares compounds with TAAR1 agonist | CHO-Ga16 parental, Fluo-8 calcium fluorescence; normalized to maximal ATP response, DMSO zero | activation, % at 3 µM | 2,400 compounds, 50% hits | AID 651787;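 active means activation above the run cutoff, the mean activation over all tested wells plus 3 SD, cut at about 12% in these data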
TAAR1 desensitize = human TAAR1 agonist that also desensitizes the receptor; CHO RD-HGA16 hTAAR1, Fluo-8 calcium, beta-PEA response inhibition; 2,400 compounds, 46% hits; inhibition, % at 3 µM; shares compounds with TAAR1 agonist;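 active means inhibition above the run cutoff, the mean inhibition of all test compounds plus 3 SD, cut at about 49% in these data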;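 further: beta-PEA stimulus applied at its EC80; loss of beta-PEA calcium signal after compound pretreatment read as receptor desensitization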
Ga16 antag count = counter-screen for TAAR1 agonists: nonselective Ga16 antagonists; shares compounds with TAAR1 agonist; CHO-Ga16 ATP-induced calcium, Fluo-8 fluorescence; inhibition, % at 3 µM; 2,400 compounds, 39% hits;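 active means inhibition above the plate's mean compound inhibition plus 3 SD, computed per plate, cut at about 22% in these data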
Hits are given with their value; . = inactive; / = no result given; + = active, no number. Most compounds without a hit are left out; they make up all but 4% or so of the library. Unless noted, no stated cut-off is given here; in the data, active means inhibition above about 22%; inactive means the rest.

SMILES	MPTP block	DAGLB inhibitor	GPR7 antagonist	TAAR1 antagonist	TAAR1 agonist	GPR7 antag cf	MCHR1 antagonist	TAAR1 ag confirm	Ga16 ag counter-2	TAAR1 desensitize	Ga16 antag count	others
Cc1ccc(NS(=O)(=O)c2ccc(C(=O)NCC(c3ccco3)N(C)C)cc2)cc1 (stereo unspecified)	.	.	34	54	105	52	43	108	49	65	33
CC(NCc1ccc(OCc2ccc(Cl)cc2)cc1)C(O)c1ccccc1 (stereo unspecified)	.	.	27	.	52	58	81	39	27	49	40
CCCOc1ccc(C(=O)NNC(=S)NC(=O)c2cccs2)cc1	.	.	51.8	106.1	158.9	41.8	36.8	153.6	123.7	106.5	91.4
COc1ccc(-c2noc(CCC(=O)NC3CCCCCC3)n2)cc1OC	.	.	/	.	.	/	/	/	/	/	/
CCOc1ccccc1OCCN1CCC(Cc2ccccc2)CC1	.	.	.	.	.	/	/	/	/	/	/
COC(=O)c1cc2ccccn2c2c(C(=O)OC)c(C(=O)OC)cc1-2	.	.	31	62	.	.	22	/	/	/	/	TAAR1 nonsel count=28;TAAR1 ant conf=49;Ga16 ag counter-1=.;TAAR1 ag count=.
Cc1ccc(Cn2nnc(C(=O)Nc3cccc(C)c3C)c2N)cc1	.	.	61	81	118	77	75	123	85	87	59
O=C1c2cccc(OCC(=O)N3CCCc4ccccc43)c2CCN1Cc1ccc(Br)cc1	.	.	31	71	.	35	58	/	/	/	/	TAAR1 nonsel count=40;TAAR1 ant conf=51;Ga16 ag counter-1=.;TAAR1 ag count=.
CC(=O)c1ccc(Nc2nc(-c3ccccc3)nc3ccccc23)cc1	.	.	/	.	.	/	/	/	/	/	/
O=C1O[C@@H](c2ccccc2)C[C@@H](O)C(=O)CCCCc2ccccc21	.	/	/	.	.	/	/	/	/	/	/
CCN(CC)C1=CC2=CC(=C(C#N)C#N)CCC2CC1 (stereo unspecified)	.	.	58	109	1000	91	105	+	+	106	103
CN(C)c1ccc(N=Nc2ccccc2C(=O)OCC(=O)N2CCCC2)cc1	.	.	.	.	.	/	/	/	/	/	/
COc1cccc(CN2CCN(Cc3cc4ccccc4[nH]3)CC2CCO)c1 (stereo unspecified)	.	.	67	69	63	79	81	70	49	81	56
Cc1ccccc1OCCn1ccnc1	.	.	.	.	.	/	/	/	/	/	/
C(=C\c1ccccc1)/CSc1nnc(-c2ccncc2)n1Cc1ccco1	.	.	.	.	.	/	/	/	/	/	/
